The values below come from ChEMBL document CHEMBL4265873, “Design and discovery of silybin analogues as antiproliferative compounds using a ring disjunctive - Based, natural product lead optimization approach” (Eur J Med Chem, 2017).

For assay [1], the system named is MCF7. Description: Cytotoxicity in human MCF7 cells assessed as reduction in cell viability incubated for 68 hrs by MTT assay. Type of assay: functional, cell-based. The note with it: MCF7, 68 h. The procedure, abridged: (§1)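 Cells were trypsinised and seeded at 5x10^3 cells/well. Compound was added at 0, 0.1, 0.3, 1, 3, 10, 30 and 100 µM for 68 h. MTT (4 mg/mL solution) was then added for 4 h, and the formazan was dissolved in DMSO. Absorbance read at 570 nm. IC50 was derived from % survival across the eight concentrations. Mean ± SD of three independent experiments, each in triplicate.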

Another assay deals with ZR-75-1. In words: Cytotoxicity in human ZR-75-1 cells assessed as reduction in cell viability incubated for 68 hrs by MTT assay. Particulars: ZR-75-1, 68 h. Type of assay: functional, cell-based. The procedure, abridged: as §1
Background: Formazan colour is commonly taken as a measure of viable cells.

In a further assay the test system is BT-20. Description: Cytotoxicity in human BT20 cells assessed as reduction in cell viability incubated for 68 hrs by MTT assay. Type of assay: functional, cell-based. Particulars: BT-20, 68 h. Summed up:
as §1

In the next assay the test system is MDA-MB-231. In words: Cytotoxicity in human MDA-MB-231 cells assessed as reduction in cell viability incubated for 68 hrs by MTT assay. Type of assay: functional, cell-based. The note with it: MDA-MB-231, 68 h. The procedure, abridged:
as §1

The test system of a further assay is DU-145. Description: Cytotoxicity in human DU145 cells assessed as reduction in cell viability incubated for 68 hrs by MTT assay. Particulars: DU-145, 68 h. Type of assay: functional, cell-based. The procedure, abridged:
as §1

The subject of the next assay is PANC-1. In words: Cytotoxicity in human PANC1 cells assessed as reduction in cell viability incubated for 68 hrs by MTT assay. Type of assay: functional, cell-based. The note with it: PANC-1, 68 h. Summed up: as §1
Another assay deals with 2008. In words: Cytotoxicity in human OV2008 cells assessed as reduction in cell viability incubated for 68 hrs by MTT assay. Type of assay: functional, cell-based. The note with it: Homo sapiens, 2008, 68 h. The procedure, abridged:
as §1

Another assay has as its system A2780. Description: Cytotoxicity in human A2780 cells assessed as reduction in cell viability incubated for 68 hrs by MTT assay. Type of assay: functional, cell-based. Particulars: A2780, 68 h. The procedure, abridged:
as §1

A short description of assay [2]: Cytotoxicity in human CRL1459 cells assessed as reduction in cell viability incubated for 68 hrs by MTT assay. Type of assay: cell-based. Summed up: as §1
Another assay deals with HEK293. Description: Cytotoxicity in HEK293 cells assessed as reduction in cell viability incubated for 68 hrs by MTT assay. Type of assay: cell-based. The note with it: Homo sapiens, HEK293, 68 h. Summed up: as §1
The test system of a further assay is CHO. Description: Cytotoxicity in CHO cells assessed as reduction in cell viability incubated for 68 hrs by MTT assay. The note with it: Cricetulus griseus. Type of assay: cell-based. Summed up: as §1
In assay [3] the test system is MCF7. In words: Potency index, ratio of IC50 for silybin to IC50 for test compound for cytotoxicity in human MCF7 cells assessed as reduction in cell viability incubated for 68 hrs by MTT assay. Type of assay: functional.

Turning to `O=C(/C=C/c1cccc(OCc2ccccc2)c1)c1ccc(Cl)c(Cl)c1Cl`, the IC50 (usually the concentration that gives 50% inhibition) was determined as 2.4 µM in the assay on MCF7 [1]; 6.2 µM in the assay on ZR-75-1; 3.9 µM in the assay with BT-20; 2.4 µM in the assay with MDA-MB-231; 6.4 µM with DU-145; 2.4 µM in the assay on PANC-1. Further, the IC50 turned out to be 1.5 µM in the assay on 2008; 1.5 µM in the assay with A2780; 2.5 µM in assay [2]; 2.4 µM in the assay with HEK293; 8.6 µM with CHO.

In the case of `COc1cc([C@H]2Oc3cc([C@H]4Oc5ccccc5C(=O)[C@@H]4O)ccc3O[C@@H]2CO)ccc1O`, the IC50 with MCF7 [1] worked out at 13.8 µM.

For `COc1ccc(C(=O)/C=C/c2cccc(OCc3ccccc3)c2)cc1`, the IC50 is 6 µM in the assay on MCF7 [1]; 19.9 µM with ZR-75-1; 38.3 µM in the assay with BT-20; 12.4 µM with MDA-MB-231; 51.3 µM in the assay with DU-145; 44.3 µM in the assay on PANC-1. For the same molecule, the IC50 was 17.2 µM with 2008; 38.1 µM in the assay on A2780; 25.4 µM in [2]; 79.8 µM in the assay with HEK293; 22.9 µM in the assay with CHO.

Regarding `Cc1ccc(C(=O)/C=C/c2cccc(OCc3ccccc3)c2)cc1`, the IC50 was 21.7 µM in the assay with MCF7 [1]; 25.8 µM with ZR-75-1; 61 µM in the assay with BT-20; 15.6 µM in the assay on MDA-MB-231; 25.6 µM in the assay with DU-145; 41.6 µM in the assay on PANC-1. Also, the IC50 with 2008 stood at 12.9 µM; with A2780 it was 20.5 µM; in assay [2], 19.8 µM; in the assay on HEK293 it was 8.2 µM; with CHO, 26.4 µM.

With `O=C(/C=C/c1cccc(OCc2ccccc2)c1)c1cccc(Br)c1`, the IC50 in the assay on MCF7 [1] was 7.9 µM; in the assay on ZR-75-1, 8.3 µM; in the assay on BT-20 it was 7.1 µM; in the assay with MDA-MB-231, 6.9 µM; in the assay with DU-145 it was 9.1 µM; in the assay on PANC-1, 6.4 µM. The IC50 in the assay with 2008 was 5.7 µM; in the assay on A2780 it was 6.3 µM; in assay [2], 7.2 µM; in the assay on HEK293 it was 7.1 µM; with CHO it was 9.2 µM.

For `O=C(/C=C/c1ccccc1)c1ccccc1` [CHALCONE], the IC50 in the assay with MCF7 [1] was 12.6 µM; in the assay on ZR-75-1, 13.7 µM; with BT-20 it was 21.1 µM; in the assay with MDA-MB-231, 6.7 µM; in the assay on DU-145, 50.1 µM; in the assay on PANC-1, 26 µM. Moreover, the IC50 in the assay on 2008 is 33.4 µM; in the assay with A2780, 67.5 µM; in assay [2], 6.4 µM; in the assay on HEK293, 10.7 µM; in the assay on CHO it was 23 µM.

Turning to `O=C(/C=C/c1cccc(OCc2ccccc2)c1)c1ccc(Cl)cc1Cl`, the IC50 worked out at 9.4 µM with MCF7 [1]; 9.4 µM in the assay with ZR-75-1; 19.2 µM in the assay on BT-20; 6.8 µM in the assay on MDA-MB-231; 27.3 µM in the assay on DU-145; 27.2 µM in the assay on PANC-1. The IC50 in the assay with 2008 amounted to 5.2 µM; with A2780, 21.4 µM; in assay [2], 7.8 µM; in the assay on HEK293 it was 24.9 µM; in the assay on CHO, 27.5 µM.

Turning to `O=C(/C=C/c1cccc(OCc2ccccc2)c1)c1ccccc1`, the IC50 in the assay with MCF7 [1] turned out to be 9.8 µM; in the assay on ZR-75-1, 8.5 µM; with BT-20 it was 25.5 µM; in the assay with MDA-MB-231, 20 µM; in the assay with DU-145 it was 42.4 µM; with PANC-1, 23.5 µM. In addition, the IC50 in the assay on 2008 was 4.9 µM; with A2780, 6.7 µM; in assay [2] it was 7.8 µM; in the assay with HEK293 it was 14.1 µM; in the assay on CHO, 22 µM.

On to `O=C(/C=C/c1cccc(OCc2ccccc2)c1)c1ccccc1Br`, for which the 50% inhibitory concentration (IC50) came out at 1.6 µM in the assay on MCF7 [1]; 2.9 µM with ZR-75-1; 1.8 µM with BT-20; 1.8 µM in the assay on MDA-MB-231; 3 µM in the assay with DU-145; 61.2 µM in the assay on PANC-1. Moreover, the IC50 is 1.2 µM with 2008; 2.5 µM with A2780; 2.4 µM in assay [2]; 2.2 µM with HEK293; 9.1 µM with CHO. Moreover, the “Ratio IC50” value in the assay on MCF7 [3] is 142.

Take `O=C(/C=C/c1cccc(OCc2ccccc2)c1)c1ccc([N+](=O)[O-])cc1`: the IC50 in the assay on MCF7 [1] worked out at 17.5 µM; with ZR-75-1, 37.7 µM; with BT-20 it was 80.9 µM; in the assay on MDA-MB-231 it was 23.3 µM; with DU-145, 52.5 µM; in the assay with PANC-1, 25.4 µM. In addition, the IC50 came out at 49 µM in the assay with 2008; 56.4 µM in the assay on A2780; 26 µM in assay [2]; 59.3 µM in the assay with HEK293; 82.4 µM in the assay on CHO.

Turning to `O=C(/C=C/c1cccc(OCc2ccccc2)c1)c1ccc(Br)cc1`, the IC50 in the assay with MCF7 [1] was determined as 6.5 µM; in the assay on ZR-75-1, 6.5 µM; with BT-20, 7.4 µM; with MDA-MB-231 it was 6.4 µM; in the assay on DU-145, 5.7 µM; with PANC-1 it was 2.1 µM. In addition, the IC50 with 2008 worked out at 1 µM; with A2780, 1.8 µM; in assay [2], 5.3 µM; in the assay with HEK293, 5.4 µM; with CHO it was 9 µM.

Regarding `COc1cc([C@H]2Oc3cc([C@H]4Oc5cc(O)cc(O)c5C(=O)[C@@H]4O)ccc3O[C@@H]2CO)ccc1O` [SILYBIN A], the IC50 in the assay with MCF7 [1] stood at 223 µM.

Consider `COc1cc(C2Oc3cc(/C=C/C(=O)c4ccccc4O)ccc3OC2CO)ccc1O` (stereo not given), for which the concentration for half-maximal inhibition (IC50) with MCF7 [1] is 12.1 µM.

Turning to `O=C(/C=C/c1cccc(OCc2ccccc2)c1)c1ccc(Cl)cc1`, the IC50 amounted to 24.8 µM in the assay with MCF7 [1]; 20 µM with ZR-75-1; 63.2 µM with BT-20; 21.5 µM in the assay on MDA-MB-231; 43.4 µM in the assay on DU-145; 21.3 µM with PANC-1. Further, the IC50 in the assay on 2008 came out at 20 µM; with A2780, 56.4 µM; in [2] it was 12.8 µM; in the assay with HEK293 it was 22.8 µM; with CHO, 43.6 µM.
